In general, MIC refers to the lowest concentration that inhibits growth of the organism.

These results are taken from ChEMBL document CHEMBL1122441, “Structure-activity relationships of synthetic antibiotic analogues of anisomycin” (1983).

One test has as its system Actinomyces israelii. In words: Antibacterial activity against Actinomyces israelii, activity expressed as inhibitory zone (mm, diameter). The format is functional. The method in brief:
(§1)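 Agar diffusion: disks loaded with 0.05 mg drug (stock 1 mg/mL in Me2SO-EtOH 1:9) on brain-heart infusion agar seeded 1:100 with 48-h anaerobe culture grown in thioglycolate broth; incubated anaerobically at 37 °C for 24 h; zone diameter measured in mm.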

The subject of another test is Bacteroides fragilis. Nature of the test: Antibacterial activity against Bacteroides fragilis, activity expressed as […] inhibitory zone (mm, diameter). Format: functional. In a few lines:
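Agar diffusion vs B. fragilis grown in thioglycolate broth: 0.05 mg drug per paper disk (stock 1 mg/mL, Me2SO-EtOH 1:9), brain-heart infusion agar seeded with 48-h culture at 1:100, anaerobic 37 °C, 24 h; zone diameter in mm.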

In the next test the test system is Clostridium novyi. In words: Antibacterial activity against Clostridium novyi, activity expressed as inhibitory zone (mm, diameter). Format: functional. In a few lines: as §1
Test [1] concerns Candida albicans. Nature of the test: Antifungal activity against Candida albicans, activity expressed as […] inhibitory zone (mm, diameter). Format: functional. In a few lines: (§2)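 Yeast grown in Sabouraud's dextrose broth, 24-h culture seeded 1:100 into agar; paper disks carrying 0.05 mg drug (from 1 mg/mL stock in Me2SO-EtOH 1:9); 37 °C, read after 48 h as zone diameter (mm).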

In test [2] the test system is Epidermophyton floccosum. In words: Antifungal activity against Epidermophyton floccosum, activity expressed as inhibitory zone (mm, diameter). The format is functional. The method in brief: (§3)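 Dermatophytes grown in Sabouraud's dextrose broth, 4-5 day cultures seeded 1:100 into agar; disks with 0.05 mg drug (1 mg/mL stock, Me2SO-EtOH 1:9); grown and tested at 28 °C, zone diameter (mm) read after 48 h.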

In test [3] the test system is Epidermophyton floccosum. Nature of the test: Antifungal activity against Epidermophyton floccosum, activity expressed as minimum inhibitory concentration (ug/mL). The format is functional.
Test [4] relates to Entamoeba histolytica. Nature of the test: Antiprotozoal activity measured as the conc for 100% inhibition of Entamoeba histolytica. Format: functional, organism-based. In a few lines:
(§4)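 E. histolytica (J 190) grown 48 h at 37 °C in modified Boeck Drbohlav medium, pooled; 0.6 × 10^6 organisms inoculated into 10 mL medium with drug at 32 to 0.06 µg/mL, incubated 48 h.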

For another test, the system named is Cutibacterium acnes. In words: Antibacterial activity against Propionibacterium acnes, activity expressed as inhibitory zone (mm, diameter). Format: functional. In a few lines:
as §1

For test [5], the system named is Saccharomyces cerevisiae. In words: Antifungal activity against Saccharomyces cerevisiae, activity expressed as inhibitory zone (mm, diameter); QA is questionable activity. Format: functional, organism-based. The method in brief: as §2
In test [6] the test system is Saccharomyces cerevisiae. In words: Antifungal activity against Saccharomyces cerevisiae, activity expressed as minimum inhibitory concentration (ug/mL). Format: functional.
For test [7], the system named is Tritrichomonas suis. In words: Antiprotozoal activity measured as the conc for 100% inhibition of Trichomonas foetus. Format: functional, organism-based. In a few lines:
(§5)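 Protozoa grown 48 h (T. vaginalis in TYM 721, T. foetus in TYM 359, E. histolytica J 190 in modified Boeck Drbohlav medium, 37 °C) and pooled; 0.6 × 10^6 organisms into 10-mL tubes with drug 32 to 0.06 µg/mL, 48 h; inhibition scored microscopically against untreated controls as 100, >95, 95-25 or <25%.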

Test [8] concerns Tritrichomonas suis. In words: Antiprotozoal activity measured as the conc for 95-[…]% inhibition of Trichomonas foetus. The format is functional, organism-based.
Test [9] relates to Tritrichomonas suis. In words: Antiprotozoal activity measured as the conc for <[…]% inhibition of Trichomonas foetus. Format: functional, organism-based.
Test [10] concerns Tritrichomonas suis. In words: Antiprotozoal activity measured as the conc for >95% inhibition of Trichomonas foetus. The format is functional, organism-based. In a few lines:
as §5

The subject of a further test is Streptococcus pyogenes. In words: Antibacterial activity against Streptococcus pyogenes C, activity expressed as inhibitory zone (mm, diameter). The format is functional. In a few lines: as §1
Test [11] concerns Trichomonas vaginalis. Nature of the test: Antiprotozoal activity measured as the conc for 100% inhibition of Trichomonas vaginalis. Format: functional, organism-based. In a few lines: as §5
Test [12] relates to Trichomonas vaginalis. Nature of the test: Antiprotozoal activity measured as the conc for 95-[…]% inhibition of Trichomonas vaginalis. Format: functional, organism-based.
For test [13], the system named is Trichomonas vaginalis. In words: Antiprotozoal activity measured as the conc for >95% inhibition of Trichomonas vaginalis. Format: functional, organism-based. The method in brief:
as §5

For test [14], the system named is Trichophyton benhamiae. In words: Antifungal activity against Trichophyton mentagrophytes, activity expressed as inhibitory zone (mm, diameter). The format is functional, Arthroderma benhamiae. In a few lines: as §3
Test [15] relates to Trichophyton benhamiae. In words: Antifungal activity against Trichophyton mentagrophytes, activity expressed as minimum inhibitory concentration (ug/mL). Format: functional, Arthroderma benhamiae.
Test [16] concerns Candida albicans. In words: Antifungal activity against Candida albicans, activity expressed as minimum inhibitory concentration (ug/mL). Format: functional. In a few lines: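 Tube dilution in Sabouraud's dextrose broth (ca. 3 mL/tube) at 37 °C; inoculum from 24-h yeast culture, 1:1000 in saline. Drug dissolved in Me2SO-EtOH (1:9), stock 3.2 mg/mL; twofold serial dilutions 32 to 0.06 µg/mL. Read after 48 h; MIC = lowest concentration with no visible growth.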

Test [17] deals with Entamoeba histolytica. Nature of the test: Antiprotozoal activity measured as the conc for >95% inhibition of Entamoeba histolytica. The format is functional, organism-based. The method in brief:
as §4

Test [18] has as its system Candida albicans. Nature of the test: Antifungal activity against Candida albicans, activity expressed as minimum inhibitory concentration ([…]). The format is functional.
Test [19] relates to Entamoeba histolytica. Nature of the test: Antiprotozoal activity measured as the conc for <[…]% inhibition of Entamoeba histolytica. The format is functional, organism-based.
The subject of test [20] is Saccharomyces cerevisiae. In words: Antifungal activity against Saccharomyces cerevisiae, activity expressed as inhibitory zone (mm, diameter). Format: functional. In a few lines:
as §2

For test [21], the system named is Saccharomyces cerevisiae. In words: Antifungal activity against Saccharomyces cerevisiae, activity expressed as minimum inhibitory concentration ([…]). The format is functional.
Test [22] deals with Trichomonas vaginalis. In words: Antiprotozoal activity measured as the conc for <[…]% inhibition of Trichomonas vaginalis. Format: functional, organism-based.
The subject of test [23] is Trichophyton benhamiae. Nature of the test: Antifungal activity against Trichophyton mentagrophytes, activity expressed as minimum inhibitory concentration ([…]). Format: functional, Arthroderma benhamiae.
For test [24], the system named is Epidermophyton floccosum. In words: Antifungal activity against Epidermophyton floccosum, activity expressed as minimum inhibitory concentration ([…]). The format is functional.
The subject of test [25] is Entamoeba histolytica. In words: Antiprotozoal activity measured as the conc for 95-[…]% inhibition of Entamoeba histolytica. Format: functional, organism-based.
Setting [26] is: Epidermophyton floccosum, read-out: MIC.
[27] abbreviates: Saccharomyces cerevisiae, read-out: MIC.
The mark [28] stands for this setting: Trichophyton benhamiae, read-out: MIC.
Where [29] appears, read: Candida albicans, read-out: MIC.

Values after ≈ are worked out from the molar mass of the structure shown.

As to `CC(=O)O[C@@H]1[C@@H](O)CN[C@@H]1Cc1ccccc1`, the Inhibitory zone in the test with Actinomyces israelii is 0 mm; in the test with Bacteroides fragilis, 0 mm; with Clostridium novyi, 0 mm; in the test on Candida albicans [1], 0 mm; with Epidermophyton floccosum [2], 8 mm; in the test on Cutibacterium acnes, 0 mm. Moreover, the Inhibitory zone in the test with Streptococcus pyogenes stood at 0 mm; in the test on Trichophyton benhamiae [14], 10 mm. Further, the minimal inhibitory concentration (MIC) in the test on Epidermophyton floccosum [3] (setting [26]) came to 32 µg/mL (≈ 136 µM); with Saccharomyces cerevisiae [6] (setting [27]), 2 µg/mL (≈ 8.5 µM); in the test with Trichophyton benhamiae [15] (setting [28]), 16 µg/mL (≈ 68 µM); with Candida albicans [16] (setting [29]), 32 µg/mL (≈ 136 µM). Also, the Concentration worked out at 16 µg/mL in the test with Entamoeba histolytica [4]; 32 µg/mL in the test on Tritrichomonas suis [7]; 4 µg/mL in the test with Tritrichomonas suis [8]; 2 µg/mL in the test on Tritrichomonas suis [9]; 16 µg/mL in the test with Tritrichomonas suis [10]; 8 µg/mL with Trichomonas vaginalis [11]. Also, the Concentration is 2 µg/mL with Trichomonas vaginalis [12], 4 µg/mL in the test on Trichomonas vaginalis [13] and 2 µg/mL in the test with Entamoeba histolytica [17]. Besides, the QA result in the test with Saccharomyces cerevisiae [5] was “questionable activity”.
As to `COc1ccc(C(C)[C@H]2NC[C@H](O)[C@H]2OC(C)=O)cc1` (stereo partly specified), the Inhibitory zone in the test on Actinomyces israelii amounted to 0 mm; with Bacteroides fragilis, 24 mm; in the test with Clostridium novyi it was 8 mm; in the test on Candida albicans [1] it was 0 mm; with Epidermophyton floccosum [2], 0 mm; with Cutibacterium acnes it was 0 mm. For the same compound, the Inhibitory zone in the test on Saccharomyces cerevisiae [20], with Streptococcus pyogenes and in the test on Trichophyton benhamiae [14] was 0 mm in each case. Further, the MIC against Candida albicans [18], with Saccharomyces cerevisiae [21], against Trichophyton benhamiae [23] and against Epidermophyton floccosum [24] was greater than 32 µg/mL in each case. In addition, the Concentration in the test with Entamoeba histolytica [19], in the test on Tritrichomonas suis [9] and with Trichomonas vaginalis [22] was 32 µg/mL in each case.
In the case of `Cc1ncc([N+](=O)[O-])n1CCO` [METRONIDAZOLE], the Inhibitory zone in the test with Actinomyces israelii was 0 mm; in the test with Bacteroides fragilis it was 20 mm; with Clostridium novyi, 25 mm; in the test with Candida albicans [1], 0 mm; with Epidermophyton floccosum [2], 8 mm; with Cutibacterium acnes it was 0 mm. In addition, the Inhibitory zone in the test on Streptococcus pyogenes and in the test with Trichophyton benhamiae [14] was 0 mm each time. The MIC with Epidermophyton floccosum [3] (setting [26]), in the test on Saccharomyces cerevisiae [6] (setting [27]), with Trichophyton benhamiae [15] (setting [28]) and with Candida albicans [16] (setting [29]) was greater than 32 µg/mL in each case. Also, the Concentration in the test with Entamoeba histolytica [4] is 0.25 µg/mL; in the test with Tritrichomonas suis [7], 0.5 µg/mL; in the test on Tritrichomonas suis [8] it was 0.25 µg/mL; in the test with Tritrichomonas suis [9] it was 0.12 µg/mL; with Trichomonas vaginalis [11] it was 0.5 µg/mL; in the test on Trichomonas vaginalis [12], 0.12 µg/mL. Also, the results for the Concentration in the test on Trichomonas vaginalis [22], in the test on Trichomonas vaginalis [13] and in the test with Entamoeba histolytica [17] were 0.06 µg/mL, 0.25 µg/mL and 0.12 µg/mL, respectively.
Turning to `COc1ccc(C[C@H]2NC[C@H](O)[C@H]2OC(C)=O)cc1` (racemic), the Concentration with Entamoeba histolytica [4] stood at 4 µg/mL; in the test on Entamoeba histolytica [25], 0.5 µg/mL; in the test on Entamoeba histolytica [19], 0.25 µg/mL; with Tritrichomonas suis [7] it was 8 µg/mL; with Tritrichomonas suis [9], 1 µg/mL; in the test with Tritrichomonas suis [10], 2 µg/mL. Further, the Concentration was 2 µg/mL in the test with Trichomonas vaginalis [11]; 0.5 µg/mL with Trichomonas vaginalis [12]; 0.25 µg/mL in the test with Trichomonas vaginalis [22]; 1 µg/mL in the test on Trichomonas vaginalis [13]; 2 µg/mL in the test with Entamoeba histolytica [17].
In the case of `COc1ccc(C[C@H]2NC[C@H](O)[C@H]2OC(C)=O)cc1` [ANISOMYCIN], the Inhibitory zone in the test on Bacteroides fragilis came to 10 mm; in the test with Saccharomyces cerevisiae [20], 13 mm. Moreover, the MIC against Epidermophyton floccosum [3] was determined as 16 µg/mL (≈ 60.3 µM); in the test on Saccharomyces cerevisiae [6] it was 0.25 µg/mL (≈ 0.942 µM); in the test on Trichophyton benhamiae [15], 2 µg/mL (≈ 7.54 µM); against Candida albicans [16], 4 µg/mL (≈ 15.1 µM).
